From PMC11235002 (BMJ Oncology, 2024)

Tested on: patients with advanced or metastatic solid tumours
Assay: Safety: treatment-emergent adverse events
Format: in vivo, human
Summary of the method: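 Safety covered monotherapy Parts 1a/2, with oral tablet or capsule dosing twice daily on days 1–28 of 28-day cycles. TEAEs were graded by CTCAE v4.03, which counts malignant progression as an AE. Laboratory values, vital signs and physical examinations were also monitored. The safety population was all patients receiving ≥1 dose. DLTs were defined as grade 3–4 toxicities, urea cycle inhibition, or AUC0–12h >100 µg.h/mL.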

C[C@H](N)C(=O)N1C[C@H](CCCB(O)O)[C@](N)(C(=O)O)C1 [INCB001158]
TEAEs leading to dose reduction (monotherapy): no TEAE led to dose reduction | recommended phase 2 dose (RP2D) (monotherapy): 100 mg two times per day | serious TEAE abdominal pain (monotherapy): 5.6% | serious TEAE back pain (monotherapy): 2.8% | serious TEAE cellulitis (monotherapy): 2.8% | serious TEAE malignant neoplasm progression (monotherapy): 4.7% | serious TEAE small-intestinal obstruction (monotherapy): 2.8% | ALT increased, any-grade TEAE (monotherapy 50 mg bid (n=8)): 0 n (%) | AST increased, any-grade TEAE (monotherapy 50 mg bid (n=8)): 1 (12.5) n (%) | Abdominal pain, any-grade TEAE (monotherapy 50 mg bid (n=8)): 2 (25.0) n (%) | Abdominal pain, grade ≥3 TEAE (monotherapy 50 mg bid (n=8)): 1 (12.5) n (%) | Anaemia, any-grade TEAE (monotherapy 50 mg bid (n=8)): 3 (37.5) n (%) | Anaemia, grade ≥3 TEAE (monotherapy 50 mg bid (n=8)): 1 (12.5) n (%) | Any TEAE (monotherapy 50 mg bid (n=8)): 7 (87.5) n (%) | Any grade ≥3 TEAE (monotherapy 50 mg bid (n=8)): 6 (75.0) n (%) | Any irTEAE (monotherapy 50 mg bid (n=8)): 0 n (%) | Colitis, irTEAE (monotherapy 50 mg bid (n=8)): 0 n (%) | Constipation, any-grade TEAE (monotherapy 50 mg bid (n=8)): 2 (25.0) n (%) | Decreased appetite, any-grade TEAE (monotherapy 50 mg bid (n=8)): 0 n (%) | Diarrhoea, any-grade TEAE (monotherapy 50 mg bid (n=8)): 0 n (%) | Fatigue, any-grade TEAE (monotherapy 50 mg bid (n=8)): 1 (12.5) n (%) | Fatigue, grade ≥3 TEAE (monotherapy 50 mg bid (n=8)): 0 n (%) | Hypoalbuminaemia, any-grade TEAE (monotherapy 50 mg bid (n=8)): 0 n (%) | Hyponatraemia, any-grade TEAE (monotherapy 50 mg bid (n=8)): 0 n (%) | Hyponatraemia, grade ≥3 TEAE (monotherapy 50 mg bid (n=8)): 0 n (%) | Malignant neoplasm progression, grade ≥3 TEAE (monotherapy 50 mg bid (n=8)): 0 n (%) | Nausea, any-grade TEAE (monotherapy 50 mg bid (n=8)): 2 (25.0) n (%) | Oedema peripheral, any-grade TEAE (monotherapy 50 mg bid (n=8)): 2 (25.0) n (%) | Vomiting, any-grade TEAE (monotherapy 50 mg bid (n=8)): 2 (25.0) n (%) | ALT increased, any-grade TEAE (monotherapy 75 mg bid (n=7)): 0 n (%) | AST increased, any-grade TEAE (monotherapy 75 mg bid (n=7)): 0 n (%) | Abdominal pain, any-grade TEAE (monotherapy 75 mg bid (n=7)): 0 n (%) | Abdominal pain, grade ≥3 TEAE (monotherapy 75 mg bid (n=7)): 0 n (%) | Anaemia, any-grade TEAE (monotherapy 75 mg bid (n=7)): 3 (42.9) n (%) | Anaemia, grade ≥3 TEAE (monotherapy 75 mg bid (n=7)): 1 (14.3) n (%) | Any TEAE (monotherapy 75 mg bid (n=7)): 7 (100.0) n (%) | Any grade ≥3 TEAE (monotherapy 75 mg bid (n=7)): 2 (28.6) n (%) | Any irTEAE (monotherapy 75 mg bid (n=7)): 0 n (%) | Colitis, irTEAE (monotherapy 75 mg bid (n=7)): 0 n (%) | Constipation, any-grade TEAE (monotherapy 75 mg bid (n=7)): 1 (14.3) n (%) | Decreased appetite, any-grade TEAE (monotherapy 75 mg bid (n=7)): 2 (28.6) n (%) | Diarrhoea, any-grade TEAE (monotherapy 75 mg bid (n=7)): 0 n (%) | Fatigue, any-grade TEAE (monotherapy 75 mg bid (n=7)): 3 (42.9) n (%) | Fatigue, grade ≥3 TEAE (monotherapy 75 mg bid (n=7)): 0 n (%) | Hypoalbuminaemia, any-grade TEAE (monotherapy 75 mg bid (n=7)): 0 n (%) | Hyponatraemia, any-grade TEAE (monotherapy 75 mg bid (n=7)): 1 (14.3) n (%) | Hyponatraemia, grade ≥3 TEAE (monotherapy 75 mg bid (n=7)): 0 n (%) | Malignant neoplasm progression, grade ≥3 TEAE (monotherapy 75 mg bid (n=7)): 0 n (%) | Nausea, any-grade TEAE (monotherapy 75 mg bid (n=7)): 3 (42.9) n (%) | Oedema peripheral, any-grade TEAE (monotherapy 75 mg bid (n=7)): 0 n (%) | Vomiting, any-grade TEAE (monotherapy 75 mg bid (n=7)): 3 (42.9) n (%) | ALT increased, any-grade TEAE (monotherapy 100 mg bid (n=85)): 4 (4.7) n (%) | AST increased, any-grade TEAE (monotherapy 100 mg bid (n=85)): 8 (9.4) n (%) | Abdominal pain, any-grade TEAE (monotherapy 100 mg bid (n=85)): 15 (17.6) n (%) | Abdominal pain, grade ≥3 TEAE (monotherapy 100 mg bid (n=85)): 5 (5.9) n (%) | Anaemia, any-grade TEAE (monotherapy 100 mg bid (n=85)): 11 (12.9) n (%) | Anaemia, grade ≥3 TEAE (monotherapy 100 mg bid (n=85)): 4 (4.7) n (%) | Any TEAE (monotherapy 100 mg bid (n=85)): 81 (95.3) n (%) | Any grade ≥3 TEAE (monotherapy 100 mg bid (n=85)): 40 (47.1) n (%) | Any irTEAE (monotherapy 100 mg bid (n=85)): 1 (1.2) n (%) | Constipation, any-grade TEAE (monotherapy 100 mg bid (n=85)): 18 (21.2) n (%) | Decreased appetite, any-grade TEAE (monotherapy 100 mg bid (n=85)): 17 (20.0) n (%) | Diarrhoea, any-grade TEAE (monotherapy 100 mg bid (n=85)): 5 (5.9) n (%) | Fatigue, any-grade TEAE (monotherapy 100 mg bid (n=85)): 23 (27.1) n (%) | Fatigue, grade ≥3 TEAE (monotherapy 100 mg bid (n=85)): 6 (7.1) n (%) | Hypoalbuminaemia, any-grade TEAE (monotherapy 100 mg bid (n=85)): 6 (7.1) n (%) | Hyponatraemia, any-grade TEAE (monotherapy 100 mg bid (n=85)): 5 (5.9) n (%) | Hyponatraemia, grade ≥3 TEAE (monotherapy 100 mg bid (n=85)): 2 (2.4) n (%) | Malignant neoplasm progression, grade ≥3 TEAE (monotherapy 100 mg bid (n=85)): 5 (5.9) n (%) | Nausea, any-grade TEAE (monotherapy 100 mg bid (n=85)): 18 (21.2) n (%) | Oedema peripheral, any-grade TEAE (monotherapy 100 mg bid (n=85)): 13 (15.3) n (%) | Vomiting, any-grade TEAE (monotherapy 100 mg bid (n=85)): 9 (10.6) n (%) | Colitis, irTEAE (monotherapy 100 mg bid (n=85), related to INCB001158 treatment): 1 (1.2)¶ n (%) | ALT increased, any-grade TEAE (monotherapy 150 mg bid (n=7)): 1 (14.3) n (%) | AST increased, any-grade TEAE (monotherapy 150 mg bid (n=7)): 1 (14.3) n (%) | Abdominal pain, any-grade TEAE (monotherapy 150 mg bid (n=7)): 1 (14.3) n (%) | Abdominal pain, grade ≥3 TEAE (monotherapy 150 mg bid (n=7)): 0 n (%) | Anaemia, any-grade TEAE (monotherapy 150 mg bid (n=7)): 0 n (%) | Anaemia, grade ≥3 TEAE (monotherapy 150 mg bid (n=7)): 0 n (%) | Any TEAE (monotherapy 150 mg bid (n=7)): 7 (100.0) n (%) | Any grade ≥3 TEAE (monotherapy 150 mg bid (n=7)): 1 (14.3) n (%)
